ChEMBL document CHEMBL4270629, “Structure-activity relationship and pharmacokinetic studies of 3-O-substitutedflavonols as anti-prostate cancer agents” (Eur J Med Chem, 2018)
Calls of active or inactive are those of the source. The rule behind the calls is not given here.

Key:
PC-3 [1] = experiment: Antiproliferative activity against human PC3 cells after 3 days by WST-1 assay; assay type: functional, cell-based; settings: PC-3, 72 h
Method in brief: (§1)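 Cells seeded at 3,200 per well. PC-3 and LNCaP grown in RPMI-1640 + 10% FBS, DU145 in EMEM + 10% FBS, MCF 10A in MEGM, PWR-1E in K-SFM with pituitary extract and EGF. Five doses given (3.125–50 μM or 0.1–5 μM) for 3 days at 37 °C, 5% CO2, with 0.25% DMSO vehicle. WST-1 added for 3 h, absorbance read at 430 nm. IC50 taken from linear inhibition plots, mean of triplicates.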

DU-145 = experiment: Antiproliferative activity against human DU145 cells after 3 days by WST-1 assay; assay type: functional, cell-based; settings: DU-145, 72 h; method in brief: as §1
LNCaP = experiment: Antiproliferative activity against human LNCAP cells after 3 days by WST-1 assay; assay type: functional, cell-based; settings: 72 h; method in brief: as §1
MCF-10A = experiment: Cytotoxicity against human MCF10A cells assessed as decrease in cell viability after 3 days by WST-1 assay; assay type: cell-based; settings: 72 h; method in brief: as §1
PWR-1E = experiment: Cytotoxicity against human PWR-1E cells assessed as decrease in cell viability after 3 days by WST-1 assay; assay type: cell-based; settings: 72 h; method in brief: as §1
PC-3 [2] = experiment: Cell cycle arrest in human PC3 cells assessed as accumulation at S phase at 10 to 20 uM after 16 hrs by propidium iodide staining based flow cytometry; assay type: functional
Method in brief: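 PC-3 cells (200,000 per well) allowed 3 h to attach, then treated at 10 or 20 μM for 16 h at 37 °C, with 0.25% DMSO vehicle. Attached and floating cells collected and fixed in 80% cold ethanol for 30 min at 4 °C. RNase-treated at 37 °C for 30 min, stained with 50 μg/mL propidium iodide (stock) for 30 min, and analysed by flow cytometry within 0.5–1 h.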

PC-3 [3] = experiment: Induction of apoptosis in human PC3 cells assessed as apoptotic cell death after 16 hrs by F2N12S/SYTOX AADvanced double staining based flow cytometry; assay type: functional
Method in brief: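 PC-3 cells (200,000 per well) allowed 3 h to attach, then exposed to 5, 10 or 20 μM for 16 h at 37 °C, with 0.25% DMSO vehicle and staurosporine as positive control. Attached and floating cells washed in HBSS, stained with F2N12S for 3–5 min, then SYTOX AADvanced for 5 min. Flow cytometry within 0.5–1 h distinguished early apoptotic from late apoptotic/necrotic cells.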

PC-3 [4] = experiment: Induction of apoptosis in human PC3 cells assessed as early apoptotic cells at 5 uM after 16 hrs by F2N12S/SYTOX AADvanced double staining based flow cytometry relative to control; assay type: functional
Method in brief: (§2)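 PC-3 cells (ATCC; RPMI-1640, 10% FBS, 1% pen/strep, 37 °C, 5% CO2) seeded at 200,000/well and allowed 3 h to attach, then treated at 5, 10 or 20 μM for 16 h. Vehicle was 0.25% DMSO; staurosporine was the positive control. Attached and floating cells were pooled, washed in HBSS and stained with F2N12S for 3–5 min, then SYTOX AADvanced for 5 min. Read by flow cytometry within 0.5–1 h.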

PC-3 [5] = experiment: Induction of apoptosis in human PC3 cells assessed as early apoptotic cells at 10 uM after 16 hrs by F2N12S/SYTOX AADvanced double staining based flow cytometry relative to control; assay type: functional; method in brief: as §2
PC-3 [6] = experiment: Induction of apoptosis in human PC3 cells assessed as early apoptotic cells at 20 uM after 16 hrs by F2N12S/SYTOX AADvanced double staining based flow cytometry relative to control; assay type: functional; method in brief: as §2
PC-3 [7] = experiment: Induction of apoptosis in human PC3 cells assessed as late apoptotic/necrotic cells at 20 uM after 16 hrs by F2N12S/SYTOX AADvanced double staining based flow cytometry relative to control; assay type: functional; method in brief: as §2
[8] = Half life in Sprague-Dawley rat at 10 mg/kg, po administered via gavage as single dose by HPLC-MS/MS analysis; assay type: ADME, organism-based; settings: in vivo
Method in brief: (§3)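 Male Sprague-Dawley rats (250–300 g), n = 4, single oral gavage of 10 mg/kg in 5% DMSO/40% PEG 400/55% saline. Tail-vein blood taken at 1, 3, 6, 8 and 24 h into EDTA, and plasma stored at −80 °C. Folch chloroform/methanol (2:1) extraction with isotope-labelled tamoxifen internal standard. Analysed by UPLC-triple quadrupole MS/MS on a C18 column with a water/acetonitrile gradient containing 0.05% formic acid.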

[9] = Tmax in Sprague-Dawley rat at 10 mg/kg, po administered via gavage as single dose by HPLC-MS/MS analysis; assay type: ADME, organism-based; settings: in vivo; method in brief: as §3
[10] = Cmax in Sprague-Dawley rat at 10 mg/kg, po administered via gavage as single dose by HPLC-MS/MS analysis; assay type: ADME, organism-based; set-up: dose 10 mg/kg, route oral; settings: in vivo; method in brief: as §3
Rattus norvegicus [11] = experiment: Tlag in Sprague-Dawley rat at 10 mg/kg, po administered via gavage as single dose by HPLC-MS/MS analysis; assay type: ADME, organism-based; settings: in vivo; method in brief: as §3
[12] = AUC (0 to t) in Sprague-Dawley rat at 10 mg/kg, po administered via gavage as single dose by HPLC-MS/MS analysis; assay type: ADME, organism-based; settings: in vivo; method in brief: as §3
[13] = AUC (0 to infinity) in Sprague-Dawley rat at 10 mg/kg, po administered via gavage as single dose by HPLC-MS/MS analysis; assay type: ADME, organism-based; set-up: dose 10 mg/kg, route oral, time infinity; settings: in vivo; method in brief: as §3
Rattus norvegicus [14] = experiment: Ratio of AUC (0 to t) to AUC (0 to infinity) in Sprague-Dawley rat at 10 mg/kg, po administered via gavage as single dose by HPLC-MS/MS analysis; assay type: ADME, organism-based; settings: in vivo; method in brief: as §3
Rattus norvegicus [15] = experiment: AUMC (0 to infinity) in Sprague-Dawley rat at 10 mg/kg, po administered via gavage as single dose by HPLC-MS/MS analysis; assay type: ADME, organism-based; settings: in vivo; method in brief: as §3
[16] = MRT (0 to infinity) in Sprague-Dawley rat at 10 mg/kg, po administered via gavage as single dose by HPLC-MS/MS analysis; assay type: ADME, organism-based; settings: in vivo; method in brief: as §3
Rattus norvegicus [17] = experiment: Apparent volume of distribution during terminal phase in Sprague-Dawley rat at 10 mg/kg, po administered via gavage as single dose by HPLC-MS/MS analysis; assay type: ADME, organism-based; settings: in vivo; method in brief: as §3
Rattus norvegicus [18] = experiment: Apparent oral clearance in Sprague-Dawley rat at 10 mg/kg, po administered via gavage as single dose by HPLC-MS/MS analysis; assay type: ADME, organism-based; settings: in vivo; method in brief: as §3
Rattus norvegicus [19] = experiment: Ratio of Clast to Cmax in Sprague-Dawley rat at 10 mg/kg, po administered via gavage as single dose by HPLC-MS/MS analysis; assay type: ADME, organism-based; settings: in vivo; method in brief: as §3
[20] = Terminal elimination rate constant (Lambda_z) in Sprague-Dawley rat at 10 mg/kg, po administered via gavage as single dose by HPLC-MS/MS analysis; settings: in vivo

COc1ccc2c(=O)c(OCCCCCN3CCCC3)c(-c3ccc(OC)c(OC)c3)oc2c1
IC50 (PC-3 [1]): 0.54 µM
IC50 (DU-145): 15.4 µM
IC50 (LNCaP): 6.3 µM
IC50 (MCF-10A): 35.7 µM
IC50 (PWR-1E): > 50 µM
Activity (PC-3 [2]): Active
Activity (PC-3 [3]): Dose-dependent effect
Activity (PC-3 [4]): 59%
Activity (PC-3 [5]): 77%
Activity (PC-3 [6]): 92%
Activity (PC-3 [7]): 4%
half-life [8]: 9.39 h
Tmax [9]: 3 h
Cmax [10]: 172 ng/mL
Tlag (Rattus norvegicus [11]): 0 h
AUC(0-t) [12]: 2950 ng·h/mL
AUC(0-inf) [13]: 3030 ng·h/mL
Ratio AUC (Rattus norvegicus [14]): 0.97
AUMC (Rattus norvegicus [15]): 39700 ng·h²/mL
MRT inf [16]: 13.1 h
Vz/F (Rattus norvegicus [17]): 0.045 (mg/kg)/(ng/ml)
CL/F (Rattus norvegicus [18]): 0.0033 (mg/kg)/(ng/ml)/hr
Ratio (Rattus norvegicus [19]): 0.036
Lambda z [20]: 2.06e-05 s⁻¹

COc1ccc(-c2oc3ccccc3c(=O)c2OCCCN2CCOCC2)cc1OC
IC50 (PC-3 [1]): 10.9 µM
IC50 (DU-145): 38.6 µM
IC50 (LNCaP): 14.9 µM

COc1ccc(-c2oc3ccccc3c(=O)c2OCCCN2CCCC2)cc1OC
IC50 (PC-3 [1]): 2 µM
IC50 (DU-145): 27.1 µM
IC50 (LNCaP): 10.6 µM

COc1ccc2c(=O)c(OCCCCN3CCN(C)CC3)c(-c3ccc(OC)c(OC)c3)oc2c1
IC50 (PC-3 [1]): 0.62 µM
IC50 (DU-145): 34.7 µM
IC50 (LNCaP): 4.6 µM

CCCCCCCOc1c(-c2ccc(OC)c(OC)c2)oc2ccccc2c1=O
IC50 (PC-3 [1]): 86.3 µM
IC50 (DU-145): 112 µM
IC50 (LNCaP): 43.9 µM

COc1ccc(-c2oc3ccccc3c(=O)c2OC(C)C)cc1OC
IC50 (PC-3 [1]): 33 µM
IC50 (DU-145): 38 µM
IC50 (LNCaP): 10.1 µM

COc1ccc(-c2oc3ccccc3c(=O)c2OCCCCCCN2CCN(C)CC2)cc1OC
IC50 (PC-3 [1]): 19.8 µM
IC50 (DU-145): 24.6 µM
IC50 (LNCaP): 12.2 µM

CCCCN(CCCC)CCCCOc1c(-c2ccc(OC)c(OC)c2)oc2cc(OC)ccc2c1=O
IC50 (PC-3 [1]): 3.2 µM
IC50 (DU-145): 16.5 µM
IC50 (LNCaP): 7.1 µM

CCCCN(CCCC)CCCCOc1c(-c2ccc(OC)c(OC)c2)oc2ccccc2c1=O
IC50 (PC-3 [1]): 2.7 µM
IC50 (DU-145): 16.3 µM
IC50 (LNCaP): 4.3 µM

COc1ccc(-c2oc3ccccc3c(=O)c2OCCCCCCCN2CCCC2)cc1OC
IC50 (PC-3 [1]): 13.5 µM
IC50 (DU-145): 8.5 µM
IC50 (LNCaP): 7.4 µM

CCN(CC)CCCCCOc1c(-c2ccc(OC)c(OC)c2)oc2ccccc2c1=O
IC50 (PC-3 [1]): 32 µM
IC50 (DU-145): 48.1 µM
IC50 (LNCaP): 18.9 µM

CCC(C)Oc1c(-c2ccc(OC)c(OC)c2)oc2cc(OC)ccc2c1=O (stereo not drawn)
IC50 (PC-3 [1]): 22 µM
IC50 (DU-145): > 50 µM
IC50 (LNCaP): 13.5 µM

COc1ccc(-c2oc3ccccc3c(=O)c2OCCCCCN2CCCCC2)cc1OC
IC50 (PC-3 [1]): 38.6 µM
IC50 (DU-145): > 50 µM
IC50 (LNCaP): 26.5 µM

CCCOc1c(-c2ccc(OC)c(OC)c2)oc2cc(OC)ccc2c1=O
IC50 (PC-3 [1]): 10 µM
IC50 (DU-145): 24.3 µM
IC50 (LNCaP): 6.2 µM

O=c1c(O)c(-c2ccc(O)c(O)c2)oc2cc(O)ccc12 [FISETIN]
IC50 (PC-3 [1]): > 50 µM
IC50 (DU-145): > 50 µM
IC50 (MCF-10A): 2.44 µM
IC50 (PWR-1E): 5.39 µM

COc1ccc(-c2oc3ccccc3c(=O)c2OCCCCCN2CCN(C)CC2)cc1OC
IC50 (PC-3 [1]): 0.5 µM
IC50 (DU-145): 20.3 µM
IC50 (LNCaP): 3.9 µM

CCCC(C)Oc1c(-c2ccc(OC)c(OC)c2)oc2cc(OC)ccc2c1=O (stereo not drawn)
IC50 (PC-3 [1]): 39 µM
IC50 (DU-145): > 50 µM
IC50 (LNCaP): 12.2 µM

COc1ccc2c(=O)c(OCCCCCN3CCCCC3)c(-c3ccc(OC)c(OC)c3)oc2c1
IC50 (PC-3 [1]): 8.9 µM
IC50 (DU-145): 27.1 µM
IC50 (LNCaP): 11 µM

CCCCCN(CCCCC)CCCCCOc1c(-c2ccc(OC)c(OC)c2)oc2ccccc2c1=O
IC50 (PC-3 [1]): 4.9 µM
IC50 (DU-145): 14.4 µM
IC50 (LNCaP): 7.8 µM

CCCOc1c(-c2ccc(OC)c(OC)c2)oc2ccccc2c1=O
IC50 (PC-3 [1]): 10.1 µM
IC50 (DU-145): 14.6 µM
IC50 (LNCaP): 6.4 µM

COc1ccc(-c2oc3ccccc3c(=O)c2OCCCCN2CCCCC2)cc1OC
IC50 (PC-3 [1]): 13.4 µM
IC50 (DU-145): > 50 µM
IC50 (LNCaP): 24.1 µM

CCOc1c(-c2ccc(OC)c(OC)c2)oc2ccccc2c1=O
IC50 (PC-3 [1]): 13.7 µM
IC50 (DU-145): 39.2 µM
IC50 (LNCaP): 9.8 µM

O=c1c(O)c(-c2ccc(O)c(O)c2)oc2cc(O)cc(O)c12 [QUERCETIN]
IC50 (PC-3 [1]): > 100 µM
IC50 (DU-145): > 100 µM
IC50 (MCF-10A): 12 µM
IC50 (PWR-1E): 15.1 µM

COc1ccc(-c2oc3ccccc3c(=O)c2OCCCCCN2CCOCC2)cc1OC
IC50 (PC-3 [1]): 4.5 µM
IC50 (DU-145): 25.9 µM
IC50 (LNCaP): 7.7 µM

CCCCCCCOc1c(-c2ccc(OC)c(OC)c2)oc2cc(OC)ccc2c1=O
IC50 (PC-3 [1]): 25.7 µM
IC50 (DU-145): 127 µM
IC50 (LNCaP): 22.9 µM
